The record followed here is ChEMBL document CHEMBL1221376, “Identification and optimization of novel 2-(4-oxo-2-aryl-quinazolin-3(4H)-yl)acetamide vasopressin V3 (V1b) receptor antagonists” (Bioorg Med Chem Lett, 2010).

Vasopressin V1a receptor (Homo sapiens), sequence (P37288 whole entry, looked up): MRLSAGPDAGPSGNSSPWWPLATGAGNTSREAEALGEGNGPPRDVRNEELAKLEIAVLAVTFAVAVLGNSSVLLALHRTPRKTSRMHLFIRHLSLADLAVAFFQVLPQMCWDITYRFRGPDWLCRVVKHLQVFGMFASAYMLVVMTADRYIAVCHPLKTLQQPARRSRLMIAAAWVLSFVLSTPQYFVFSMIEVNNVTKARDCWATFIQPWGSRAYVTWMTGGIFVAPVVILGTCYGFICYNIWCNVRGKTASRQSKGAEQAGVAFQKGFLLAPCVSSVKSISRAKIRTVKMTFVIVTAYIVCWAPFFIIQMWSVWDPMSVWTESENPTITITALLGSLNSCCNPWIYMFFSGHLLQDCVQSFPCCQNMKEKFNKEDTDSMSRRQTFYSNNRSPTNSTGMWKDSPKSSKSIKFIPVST

The first test concerns the target T1, Vasopressin V1b receptor (Homo sapiens, UniProt P47901).
T1 sequence (P47901 whole entry): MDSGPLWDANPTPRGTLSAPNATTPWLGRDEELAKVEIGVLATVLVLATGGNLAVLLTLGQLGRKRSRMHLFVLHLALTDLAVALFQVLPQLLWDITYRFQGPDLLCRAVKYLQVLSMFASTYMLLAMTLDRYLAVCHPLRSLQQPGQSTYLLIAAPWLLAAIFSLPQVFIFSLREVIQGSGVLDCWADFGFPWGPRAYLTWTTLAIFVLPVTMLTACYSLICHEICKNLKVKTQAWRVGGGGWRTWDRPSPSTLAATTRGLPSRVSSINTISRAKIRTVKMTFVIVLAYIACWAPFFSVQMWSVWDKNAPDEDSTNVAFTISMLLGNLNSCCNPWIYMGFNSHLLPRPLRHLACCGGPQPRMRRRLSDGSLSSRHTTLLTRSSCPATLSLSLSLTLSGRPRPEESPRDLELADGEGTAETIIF
The test is described as follows: Displacement of [3H]AVP from human vasopresin3 receptor expressed in CHO cells. The test is classed as cell-based. In outline: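 Whole-cell binding on CHO cells stably expressing human V3 (V1b) receptor, grown at 37 °C with 5% CO2. Cells seeded at 30,000 per well, cultured overnight at 37 °C, then washed twice with PBS. Serially diluted compounds plus 5 nM [3H]-AVP (final) in PBS with 10 mM MgCl2, 0.1% BSA and 1% DMSO, 30 min at room temperature. Washed, air dried, scintillation counted.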
(In general: Loss of bound radioactivity is the signal in a displacement assay; it reports binding, not function.)
Usually IC50 stands for the midpoint of a concentration-inhibition curve. Low values mean greater potency in that assay, high ones weaker potency in that assay. `CN1CCN(CCOc2ccc3nc(-c4ccccc4)n(CC(=O)NCC4CC4)c(=O)c3c2)CC1` showed an IC50 of 22 µM. This counts as double-digit micromolar.

`NCCCOc1ccc2nc(-c3ccccc3)n(CC(=O)NCC3CC3)c(=O)c2c1`: the IC50 came out at 3.6 µM. `COC1CCN(CCCOc2ccc3nc(-c4ccccc4)n(CC(=O)NCC4CC4)c(=O)c3c2)CC1` displayed a concentration for half-maximal inhibition (IC50) of 0.71 µM. Still for that read-out and setting: the figure for `O=C(Cn1c(-c2ccccc2)nc2ccc(OCCCN3CCCCC3)cc2c1=O)NCC1CC1` is 0.31 µM; for `O=C(CCc1ccc(O)cc1)NCCOc1ccc2nc(-c3ccccc3)n(CC(=O)NCC3CC3)c(=O)c2c1` it is above 100 µM; for `CCN(CC)CCCOc1ccc2nc(-c3ccccc3)n(CC(=O)NCC3CC3)c(=O)c2c1` it is 3.8 µM. In turn, `O=C(Cn1c(-c2ccccc2)nc2ccc(OCCCN3CCCCCC3)cc2c1=O)NCC1CC1` showed an IC50 of 0.34 µM. Same read-out and setting: the figure for `NCCOc1ccc2nc(-c3ccccc3)n(CC(=O)NCC3CC3)c(=O)c2c1` is 4 µM. `CC(C)C[C@@H](COc1ccc2nc(-c3ccccc3)n(CC(=O)NCC3CC3)c(=O)c2c1)NC(=O)CN` registered an IC50 of 5.1 µM. Same read-out and setting: the figure for `CN1CCN(CCCOc2ccc3nc(-c4ccccc4)n(CC(=O)NCC4CC4)c(=O)c3c2)CC1` is 1.7 µM. Take `CC(C)C[C@H](N)COc1ccc2nc(-c3ccccc3)n(CC(=O)NCC3CC3)c(=O)c2c1`: the IC50 stood at 2.1 µM.

In the case of `O=C(Cn1c(-c2ccccc2)nc2ccc(OCCCN3CCNCC3)cc2c1=O)NCC1CC1`, the IC50 was determined as 25.8 µM. `CNCCCOc1ccc2nc(-c3ccccc3)n(CC(=O)NCC3CC3)c(=O)c2c1`: the IC50 is 7.6 µM.

The molecule `O=C(Cn1c(-c2ccccc2)nc2ccc(O)cc2c1=O)NCC1CC1` had an IC50 above 100 µM. `NCCCCCOc1ccc2nc(-c3ccccc3)n(CC(=O)NCC3CC3)c(=O)c2c1`: the IC50 was above 30 µM. Still for that read-out and setting: the figure for `NCCCCOc1ccc2nc(-c3ccccc3)n(CC(=O)NCC3CC3)c(=O)c2c1` is above 30 µM.

In turn, `O=C(Cn1c(-c2ccccc2)nc2ccc(OCCCN3CCOCC3)cc2c1=O)NCC1CC1` had an IC50 of 0.12 µM. In turn, `NCCCCCCOc1ccc2nc(-c3ccccc3)n(CC(=O)NCC3CC3)c(=O)c2c1` came in with an IC50 above 100 µM.

As to `NCC(=O)NCCOc1ccc2nc(-c3ccccc3)n(CC(=O)NCC3CC3)c(=O)c2c1`, the IC50 amounted to 30.5 µM. This lies in the double-digit micromolar range.

Molecule `O=C(Cn1c(-c2ccccc2)nc2ccc(OCCCN3CCC(O)CC3)cc2c1=O)NCC1CC1` displayed an IC50 of 1.1 µM. This IC50 lies about 28-fold lower than the previous one. As for `O=C(Cn1c(-c2ccccc2)nc2ccc(OCCCN3CCCC3)cc2c1=O)NCC1CC1`, the IC50 came out at 1.8 µM. The same measure, in the same setting: the figure for `CC(C)C[C@@H](COc1ccc2nc(-c3ccccc3)n(CC(=O)NCC3CC3)c(=O)c2c1)NC(=O)[C@@H](N)Cc1ccc(O)cc1` is 0.2 µM; for `CN1CCN(CCCCOc2ccc3nc(-c4ccccc4)n(CC(=O)NCC4CC4)c(=O)c3c2)CC1` it is 4.8 µM.

The target in another test is T2, Vasopressin V1b receptor (Rattus norvegicus, UniProt P48974).
T2 sequence (P48974 whole entry): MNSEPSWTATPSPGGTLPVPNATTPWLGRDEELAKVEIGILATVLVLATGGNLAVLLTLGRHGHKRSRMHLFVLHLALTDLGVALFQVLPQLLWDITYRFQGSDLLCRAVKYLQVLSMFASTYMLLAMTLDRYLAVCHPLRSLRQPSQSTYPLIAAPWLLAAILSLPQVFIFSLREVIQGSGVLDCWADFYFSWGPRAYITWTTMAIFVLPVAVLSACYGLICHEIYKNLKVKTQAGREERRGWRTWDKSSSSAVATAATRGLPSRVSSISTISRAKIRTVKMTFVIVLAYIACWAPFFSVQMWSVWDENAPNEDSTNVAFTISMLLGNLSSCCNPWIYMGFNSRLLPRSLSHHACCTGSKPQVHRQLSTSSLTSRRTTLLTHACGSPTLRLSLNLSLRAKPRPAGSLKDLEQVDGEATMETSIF
The test is described as follows: Displacement of [3H]AVP from rat vasopressin V3 receptor.
Molecule `O=C(Cn1c(-c2ccccc2)nc2ccc(OCCCN3CCOCC3)cc2c1=O)NCC1CC1` gave an IC50 of 0.21 µM.

In another test the target is Vasopressin V1a receptor (Homo sapiens) (UniProt P37288). The test is described as follows: Displacement of [3H]AVP from human vasopressin V1a receptor at 5 uM. In short, it runs like this:
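Membrane binding using membranes from CHO cells stably expressing human V1a receptor, with 5 nM [3H]-AVP (final) and test compound in 50 mM Tris–HCl pH 7.4, 5 mM MgCl2, 1 mg/mL BSA and 0.5% DMSO. Incubated 60 min at room temperature, then rapid filtration over polyethylenimine-soaked GF/B filters. Filters washed with ice-cold Tris–HCl, dried 30 min at 55 °C, scintillation counted.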
By inhibition is commonly meant the relative decrease from the control value, in per cent. High values mean a response far below the control, low ones a response near the control. Consider `O=C(Cn1c(-c2ccccc2)nc2ccc(OCCCN3CCOCC3)cc2c1=O)NCC1CC1`, for which the inhibition came out at 6%.

For a further test, the target named is Vasopressin V2 receptor (Homo sapiens, UniProt P30518). In words: Displacement of [3H]AVP from human vasopressin V2 receptor.
Vasopressin V2 receptor, sequence (P30518 whole entry): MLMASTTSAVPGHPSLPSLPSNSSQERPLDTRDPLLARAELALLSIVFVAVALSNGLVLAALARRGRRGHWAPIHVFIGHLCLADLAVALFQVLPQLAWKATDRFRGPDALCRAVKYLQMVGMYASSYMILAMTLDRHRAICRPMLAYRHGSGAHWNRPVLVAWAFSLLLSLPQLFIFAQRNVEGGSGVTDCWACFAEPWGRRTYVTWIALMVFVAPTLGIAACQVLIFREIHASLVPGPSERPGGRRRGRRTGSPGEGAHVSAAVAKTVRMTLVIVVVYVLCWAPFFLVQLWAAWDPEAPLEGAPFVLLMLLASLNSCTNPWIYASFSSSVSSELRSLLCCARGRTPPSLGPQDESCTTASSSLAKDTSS
`O=C(Cn1c(-c2ccccc2)nc2ccc(OCCCN3CCOCC3)cc2c1=O)NCC1CC1` yielded an IC50 above 100 µM.

In the next test the target is T3, Oxytocin receptor (Homo sapiens, UniProt P30559).
T3 sequence (P30559 whole entry): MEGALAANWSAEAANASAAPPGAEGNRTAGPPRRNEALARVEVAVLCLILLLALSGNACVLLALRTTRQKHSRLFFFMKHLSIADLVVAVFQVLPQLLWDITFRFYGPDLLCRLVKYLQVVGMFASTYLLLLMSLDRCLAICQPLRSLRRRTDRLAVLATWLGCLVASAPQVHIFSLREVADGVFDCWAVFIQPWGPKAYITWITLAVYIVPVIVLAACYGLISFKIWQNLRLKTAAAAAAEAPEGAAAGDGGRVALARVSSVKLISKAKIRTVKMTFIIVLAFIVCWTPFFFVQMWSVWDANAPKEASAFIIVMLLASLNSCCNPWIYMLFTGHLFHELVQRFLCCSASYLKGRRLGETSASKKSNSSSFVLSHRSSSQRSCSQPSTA
In words: Displacement of [3H]oxytocin from human oxytocin receptor.
`O=C(Cn1c(-c2ccccc2)nc2ccc(OCCCN3CCOCC3)cc2c1=O)NCC1CC1`: the IC50 was above 100 µM.
